Results taken from PubChem BioAssay.
Active and inactive are the calls of the source.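 How the source made its calls, unless noted: active means GFP response above 150% of the DMSO level; inconclusive means fewer than 70 events counted for a yeast strain; inactive means the rest.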

Tests used:
[1] = RPL19A-GFP modulators, yeast TOR pathway, confirmation, cell-based, S. cerevisiae, flow cytometry, cherry picks, mother/daughter gates (AID 2270;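 active means GFP response below 50% of the DMSO control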); conditions: S. cerevisiae RPL19A-GFP strain, 3 h, at 10 µM, stronger effect = lower value, 100 = same GFP as DMSO wells
[2] = LAP4-GFP expression modulators in yeast, confirmation, cell-based, cherry picks, flow cytometry, mother/daughter gates (AID 2271;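 active means GFP response above 150% of the DMSO control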;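 further: ratio of sample to DMSO plate mean so 100% equals DMSO level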); conditions: S. cerevisiae LAP4-GFP strain, 3 h, at 10 µM, stronger effect = higher value, 100 means same as DMSO control
In short: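 System: GFP-fusion yeast strain; Incubation: compound exposure 3 h at 30 °C, end-over-end rotation; Measured by: GFP by flow cytometry; Read-out: median GFP fluorescence as percent of plate-mean DMSO wells; Medium: synthetic complete (SC) yeast growth medium; Compound: single test-compound dose, 10 µM final; Benchmarks: DMSO-only negative wells, rapamycin 400 ng/mL positive wells.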

[3] = modulators of MEP2-GFP levels in yeast, confirmation, S. cerevisiae, flow cytometry GFP, cherry picks (AID 2272;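 active means GFP response above 150% of the DMSO control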;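 further: ratio of well signal to plate DMSO mean so 100% equals DMSO level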); conditions: S. cerevisiae MEP2-GFP strain, 3 h, at 10 µM, stronger effect = higher value
[4] = AGP1-GFP expression modulators, hit retest, confirmation, cell-based, flow cytometry, S. cerevisiae, cherry picks (AID 2273);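 further: median GFP channel fluorescence over the whole cell population gate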; conditions: S. cerevisiae AGP1-GFP strain, 3 h, at 10 µM
[5] = modulators of CIT2-GFP expression in yeast, confirmation, S. cerevisiae, GFP fusion, cherry picks, mother/daughter gates (AID 2274); conditions: S. cerevisiae CIT2-GFP strain, flow cytometry, 3 h, at 10 µM, stronger effect = higher value
[6] = measured here: daughter cell gate
[7] = measured here: mother cell gate
[8] = measured here: daughter cell gate response
[9] = measured here: mother cell gate response

Row | SMILES | GFP response vs DMSO [1] | GFP response vs DMSO [1, 6] | GFP response vs DMSO [1, 7] | GFP response relative to DMSO [2] | GFP response relative to DMSO [2, 8] | GFP response relative to DMSO [2, 9] | GFP response vs DMSO [3] | GFP response, % of DMSO [4] | GFP response, % of DMSO [5] | GFP response, % of DMSO [5, 6] | GFP response, % of DMSO [5, 7]
1 | CCCN(c1ccccc1F)S(=O)(=O)c1cc(-c2cc(C)no2)ccc1OC | 95.6% (inactive) | 95.6% | 96.1% | 97.9% (inactive) | 96% | 98.3% | 102% (inactive) | 95.6% (inactive) | 95.5% (inactive) | 95.4% | 95%
2 | CCOC(=O)c1ccccc1NC(=O)c1c(O)c2ccccc2n(CC)c1=O | 95.6% (inactive) | 96.9% | 96.2% | 101% (inactive) | 102% | 98.3% | 102% (inactive) | 93.7% (inactive) | 98.3% (inactive) | 99.1% | 97.3%
3 | Cc1ccc(-n2nnnc2C(Cl)(Cl)c2nnnn2-c2ccc(C)cc2)cc1 | 99.7% (inactive) | 98.8% | 98.6% | 136% (inactive) | 120% | 139% | 112% (inactive) | 100% (inactive) | 105% (inactive) | 106% | 100%
4 | CCOC(=O)COc1c(Cl)cc(/C=C2\N=C(C)OC2=O)cc1OC | 105% (inactive) | 105% | 103% | 109% (inactive) | 108% | 113% | 104% (inactive) | 98.9% (inactive) | 103% (inactive) | 105% | 99.8%
5 | CS(=O)(=O)Nc1cccc(C2=NN(S(C)(=O)=O)C(c3ccc4c(c3)OCO4)C2)c1 (stereo not drawn) | 97.2% (inactive) | 98.9% | 98.7% | 99.2% (inactive) | 99.2% | 98.3% | 102% (inactive) | 99.5% (inactive) | 103% (inactive) | 103% | 103%
6 | CCOC(=O)Cc1csc(NC(=O)CSc2nnc(-c3ccc(C)cc3)o2)n1 | 101% (inactive) | 98.8% | 101% | 103% (inactive) | 101% | 101% | 104% (inactive) | 104% (inactive) | 104% (inactive) | 98.3% | 105%
7 | N=C1/C(=C\c2ccc(Br)o2)C(=O)N=C2SC(CC(=O)N3CCCCC3)=NN12 | 97.4% (inactive) | 96.8% | 95.5% | 104% (inactive) | 103% | 102% | 103% (inactive) | 104% (inactive) | 107% (inactive) | 108% | 108%
8 | Oc1ccc(N=Nc2ccccc2)o1 | 111% (inactive) | 113% | 106% | 180% (active) | 153% | 173% | 124% (inactive) | 111% (inactive) | 118% (inactive) | 119% | 110%
9 | CC(C)(C)C(=O)NCC12C=CC(O1)C1C(=O)N(c3ccccc3)C(=O)C12 (stereo not drawn) | 94% (inactive) | 96.1% | 92.9% | 108% (inactive) | 108% | 111% | 110% (inactive) | 104% (inactive) | 106% (inactive) | 105% | 105%
10 | Cc1cc(C)nc(/N=C(\N)N2CCCCCC2)n1 | 99.3% (inactive) | 100% | 100% | 103% (inactive) | 104% | 102% | 99.5% (inactive) | 99.5% (inactive) | 101% (inactive) | 100% | 100%
11 | [O-][n+]1cccc2c(Br)cc(Br)c(O)c21 | 98.2% (inactive) | 99.6% | 95.6% | 258% (active) | 215% | 251% | 178% (active) | 112% (inactive) | 101% (inactive) | 103% | 95.7%
12 | Cc1ccc(C(=O)c2c3ccccc3[n+]([O-])n2CCO)cc1 | 97% (inactive) | 97.4% | 96.6% | 96.7% (inactive) | 96% | 94% | 98.3% (inactive) | 97.6% (inactive) | 96.9% (inactive) | 99.1% | 97.3%
13 | O=C(Oc1oc(-c2ccco2)nc1C=Nc1ccccc1)c1ccoc1 | 99.6% (inactive) | 99.8% | 96.9% | 198% (active) | 172% | 198% | 108% (inactive) | 98.2% (inactive) | 98.6% (inactive) | 103% | 91.5%
14 | N#Cc1ccccc1Cn1cc(/C=C/[N+](=O)[O-])c2ccccc21 | 96.3% (inactive) | 98.3% | 95.1% | 132% (inactive) | 129% | 134% | 98.8% (inactive) | 104% (inactive) | 97.2% (inactive) | 100% | 91.8%
15 | Cc1ccc(NS(=O)(=O)c2ccc(CCC(=O)N3CCOCC3)cc2)cc1 | 94.6% (inactive) | 94.6% | 94.9% | 95.4% (inactive) | 96% | 95.1% | 96.2% (inactive) | 102% (inactive) | 101% (inactive) | 103% | 101%
16 | O=C1C(Cl)=C(Nc2ccc(F)cc2)C(=O)N1CCc1ccccc1 | 100% (inactive) | 99.3% | 101% | 95.7% (inactive) | 95.9% | 96.2% | 101% (inactive) | 104% (inactive) | 100% (inactive) | 101% | 99.3%
17 | c1ccc(Cn2ncc3ccccc32)cc1 | 100% (inactive) | 101% | 101% | 94.2% (inactive) | 92.2% | 93.6% | 99.5% (inactive) | 96.2% (inactive) | 97.8% (inactive) | 98.3% | 96.8%

Row | SMILES | GFP response vs DMSO [1] | GFP response vs DMSO [1, 6] | GFP response vs DMSO [1, 7] | GFP response relative to DMSO [2] | GFP response relative to DMSO [2, 8] | GFP response relative to DMSO [2, 9] | GFP response vs DMSO [3] | GFP response, % of DMSO [4] | GFP response, % of DMSO [5] | GFP response, % of DMSO [5, 6] | GFP response, % of DMSO [5, 7]
18 | O=C(COc1ccccc1)NNC(=S)NC(=O)c1ccccc1 | 114% (inactive) | 118% | 110% | 171% (active) | 165% | 166% | 127% (inactive) | 116% (inactive) | 108% (inactive) | 121% | 98.7%
19 | O=C(Nc1ccccc1C(=O)O)c1ccccc1 | 100% (inactive) | 99.8% | 101% | 100% (inactive) | 102% | 97.5% | 102% (inactive) | 98.9% (inactive) | 99.3% (inactive) | 102% | 98%
20 | CS(=O)(=O)Nc1ccc(C2=NN(S(C)(=O)=O)C(c3ccccc3)C2)cc1 (stereo not drawn) | 98.7% (inactive) | 98.1% | 98.6% | 133% (inactive) | 138% | 129% | 157% (inactive) | 115% (inactive) | 114% (inactive) | 112% | 114%
21 | O=C(CN1C(=O)c2cccc3cccc(c23)C1=O)N1CCCCCC1 | 102% (inactive) | 101% | 101% | 97% (inactive) | 94.2% | 98.4% | 94.7% (inactive) | 100% (inactive) | 100% (inactive) | 101% | 101%
22 | Cc1c(NC(=O)Nc2ccc3c(c2)OCO3)c(=O)n(-c2ccccc2)n1C | 99.3% (inactive) | 99.1% | 99% | 96.5% (inactive) | 96.5% | 93.6% | 99.5% (inactive) | 96.7% (inactive) | 96.4% (inactive) | 100% | 95.6%
23 | N#Cc1cc([N+](=O)[O-])c(-n2nnc3ccccc32)c([N+](=O)[O-])c1 | 92.8% (inactive) | 94.7% | 88.8% | 172% (active) | 149% | 184% | 90.5% (inactive) | 98.2% (inactive) | 100% (inactive) | 99.2% | 93.2%
24 | OCc1ccccc1SSc1ccccc1CO | 101% (inactive) | 99.2% | 98.5% | 149% (inactive) | 137% | 156% | 100% (inactive) | 104% (inactive) | 103% (inactive) | 101% | 99.8%
25 | Cc1ccc(/C=C/C(=O)c2ccc([N+](=O)[O-])o2)cc1 | 101% (inactive) | 107% | 91.8% | 89.4% (inactive) | 89.8% | 85.2% | 114% (inactive) | 107% (inactive) | 106% (inactive) | 114% | 89.3%
26 | CCn1c(=O)c(C(=O)NCCCO)c(O)c2ccccc21 | 102% (inactive) | 101% | 102% | 111% (inactive) | 111% | 112% | 114% (inactive) | 99.1% (inactive) | 106% (inactive) | 105% | 107%
27 | O=C(COc1ccccc1[N+](=O)[O-])Nc1ccc(NC(=O)c2cc3ccccc3o2)cc1 | 100% (inactive) | 98.9% | 99.3% | 88.7% (inactive) | 92% | 88.9% | 103% (inactive) | 99.8% (inactive) | 92.2% (inactive) | 92.1% | 91.8%
28 | O=[N+]([O-])c1cc(S(=O)(=O)C(F)(F)F)ccc1Sc1nc2ccccc2s1 | 95.6% (inactive) | 95.1% | 93.1% | 184% (active) | 162% | 192% | 102% (inactive) | 88.1% (inactive) | 107% (inactive) | 105% | 99.7%
29 | O=[N+]([O-])c1ccc(Cl)cc1Sc1ccccn1 | 105% (inactive) | 108% | 104% | 94.1% (inactive) | 96% | 91.3% | 112% (inactive) | 102% (inactive) | 111% (inactive) | 110% | 108%
30 | Cc1cccc2c1NC(=O)/C2=C\C(=O)c1cccs1 | 97.2% (inactive) | 91.1% | 89.1% | 164% (active) | 148% | 160% | 104% (inactive) | 107% (inactive) | 92.6% (inactive) | 99.7% | 83.7%
31 | COc1cc(C(=O)ON=C2C3CC4CC(C3)CC2C4)cc(OC)c1OC | 97.4% (inactive) | 97.6% | 95.6% | 108% (inactive) | 102% | 111% | 107% (inactive) | 61.1% (inactive) | 145% (inactive) | 136% | 147%
32 | COc1ccc(CN2CN(C(C)C)CSC2=S)cc1 | 98.8% (inactive) | 96.7% | 92.1% | 112% (inactive) | 106% | 107% | 146% (inactive) | 107% (inactive) | 80.8% (inactive) | 80.1% | 75.1%
33 | CCc1c(C)c2cc(Cl)c(O)c(CN(C)C)c2oc1=O | 95.1% (inactive) | 95.6% | 94.8% | 95.3% (inactive) | 99% | 93.4% | 106% (inactive) | 93.9% (inactive) | 95.8% (inactive) | 95.8% | 94.9%
